Results reported in PMC9998351 (Steroids, 2023).
Several values for one entry are separate records, joined by “and”; a condition that tells them apart may be missing. Equal entries are not always repeated.

What was measured:
[1] = Oral pharmacokinetics and bioavailability in rats; format: in vivo; conditions: for Vd/F: Vz/F; for AUC(0-t): AUClast
How it was run: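 Sprague Dawley rats (8–12 wk, 3/sex/group, catheterised jugular vein) got one oral gavage dose of 10 or 50 mg/kg. Dose was a solution in cremophor:ethanol:saline (1:1:8), pH 4.0, at 10 ml/kg. EDTA plasma was collected at 5, 15, 30 min, 1, 2, 4, 6 and 24 h, precipitated with acetonitrile, and quantified by LC-MS/MS against abiraterone internal standard. Noncompartmental parameters; bioavailability from oral AUClast versus IV.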

[2] = tested on: CRPC CWR22Rv1 xenograft tumors; conditions: ref [26], cited from earlier work
[3] = Chronic dosing toxicity in male nude mice; format: in vivo; conditions: male, Nude, mouse, in vivo, ip
male Nude mice = experiment: Chronic dosing toxicity in male nude mice; format: in vivo; conditions: male nude mice
[4] = Intravenous pharmacokinetics in rats; format: in vivo; conditions: for Cmax/D / Tmax / AUCinf / AUClast / C0 / CL / Cmax / T1/2 / Vss / Vz / AUC(0-inf) / AUC(0-t) / clearance / half-life / Vd: 1 mg/kg IV; for AUC(0-inf): AUCinf; for AUC(0-t): AUClast; for clearance: CL
How it was run: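 Single 1 mg/kg IV dose to jugular-vein-catheterised Sprague Dawley rats (8–12 wk, 3/sex), given in cremophor:ethanol:saline (1:1:8), pH 4.0 (acetic acid), at 10 ml/kg. EDTA blood was taken at 5, 15, 30 min, 1, 2, 4, 6 and 24 h for plasma. Plasma was prepared by acetonitrile precipitation and aqueous dilution, then run on LC-MS/MS (positive ESI, MRM 439.2>371.2, abiraterone internal standard). Noncompartmental PK.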

[5] = male, Sprague Dawley, rat, plasma, po, 50 mg/kg, male rats, 50 mg/kg PO, GeoMean
[6] = male, Sprague Dawley, rat, plasma, po, 50 mg/kg, male rats, 50 mg/kg PO, individual rat
[7] = female rats, individual rat, 1 mg/kg
[8] = female, Sprague Dawley, rat, plasma, iv, 1 mg/kg, female rats, GeoMean
[9] = female, Sprague Dawley, rat, plasma, iv, 1 mg/kg, female rats, individual rat
[10] = male rats, individual rat, 1 mg/kg
[11] = male, Sprague Dawley, rat, plasma, iv, 1 mg/kg, male rats, GeoMean (third rat excluded)

C[C@]12CC[C@H](n3ccnc3)CC1=CC[C@@H]1[C@@H]2CC[C@]2(C)C(n3cnc4ccccc43)=CC[C@@H]12 [Compound 2, 3β-(1H-imidazole-1-yl)-17-(1H-benzimidazole-1-yl)-androsta-5,16-diene]
Vd/F ([1]; male, Sprague Dawley, rat, plasma, po, 10 mg/kg, male rats, 10 mg/kg PO, individual rat): 12.4 L/kg
AUC(0-t) [1, 5]: 56200 ng·h/mL
AUC(0-t) [1, 6]: 39700 ng·h/mL
CL/F ([1]; male, Sprague Dawley, rat, plasma, po, 50 mg/kg, CL/F, male rats, 50 mg/kg PO, GeoMean): 1.71 mL/min/kg
Cmax [1, 5]: 2730 ng/mL
Cmax [1, 6]: 1870 ng/mL
Tmax ([1]; male, Sprague Dawley, rat, plasma, po, 50 mg/kg, Tmax, male rats, 50 mg/kg PO, GeoMean): 9.52 h
Vd/F [1, 5]: 14.6 L/kg
Vd/F [1, 6]: 14.4 L/kg
Extrapolated percentage of AUC0-inf ([1]; rats, PO dosing, text (and beyond)): 17–82%
Host toxicity ([2]; CWR22Rv1 xenograft study): no apparent host toxicity
Suppression of tumor growth ([2]; CWR22Rv1 xenograft, 2 at 7.53-fold lower equimolar dose than Gal, p < 0.01): 84%
Efficacy compared with enzalutamide ([2]; CWR22Rv1 xenograft): more efficacious than enzalutamide
MTD at 14 days [3]: 25 to 50 mg/kg
Mortality (male Nude mice; 0.5 MTD group, five days a week for two weeks, day 7): Two mice died
Condition of other groups (male Nude mice; chronic dosing 0.2 MTD and MTD groups, 14 days): looked healthy
Cmax/D ([4]; female rats, GeoMean): 311 ng/mL/mg/kg
Tmax ([4]; female rats, individual rat): 5.0 min
AUCinf [4, 7]: 199 µg·min/mL and 171 µg·min/mL
AUClast [4, 7]: 140 µg·min/mL and 126 µg·min/mL
C0 [4, 7]: 342 ng/mL and 418 ng/mL
CL [4, 7]: 5.03 mL/min/kg and 5.85 mL/min/kg
Cmax [4, 7]: 291 ng/mL and 350 ng/mL
Cmax/D [4, 7]: 296 ng/mL/mg/kg and 291 ng/mL/mg/kg and 350 ng/mL/mg/kg
T1/2 [4, 7]: 15.0 h and 13.8 h
Tmax [4, 7]: 15 min and 5.0 min
Vss [4, 7]: 5.99 L/kg and 6.31 L/kg
Vz [4, 7]: 6.51 L/kg and 6.98 L/kg
AUC(0-inf) [4, 8]: 3380 ng·h/mL
AUC(0-inf) [4, 9]: 4130 ng·h/mL
AUC(0-t) [4, 8]: 2400 ng·h/mL
AUC(0-t) [4, 9]: 2800 ng·h/mL
C0 ([4]; female, Sprague Dawley, rat, plasma, iv, 1 mg/kg, C0, female rats, GeoMean): 333 ng/mL
C0 ([4]; female, Sprague Dawley, rat, plasma, iv, 1 mg/kg, C0, female rats, individual rat): 259 ng/mL
clearance [4, 8]: 4.92 mL/min/kg
clearance [4, 9]: 4.04 mL/min/kg
Cmax ([4]; female, Sprague Dawley, rat, plasma, iv, 1 mg/kg, Cmax, female rats, GeoMean): 311 ng/mL
Cmax ([4]; female, Sprague Dawley, rat, plasma, iv, 1 mg/kg, Cmax, female rats, individual rat): 296 ng/mL
half-life ([4]; female, Sprague Dawley, rat, plasma, iv, 1 mg/kg, T1/2, female rats, GeoMean): 858 min
half-life ([4]; female, Sprague Dawley, rat, plasma, iv, 1 mg/kg, T1/2, female rats, individual rat): 846 min
Tmax ([4]; female, Sprague Dawley, rat, plasma, iv, 1 mg/kg, Tmax, female rats, GeoMean): 7.21 min
Vd ([4]; female, Sprague Dawley, rat, plasma, iv, 1 mg/kg, Vss, female rats, GeoMean): 5.73 L/kg
Vd ([4]; female, Sprague Dawley, rat, plasma, iv, 1 mg/kg, Vss, female rats, individual rat): 4.96 L/kg
Vd ([4]; female, Sprague Dawley, rat, plasma, iv, 1 mg/kg, Vz, female rats, GeoMean): 6.08 L/kg
Vd ([4]; female, Sprague Dawley, rat, plasma, iv, 1 mg/kg, Vz, female rats, individual rat): 4.93 L/kg
Overt toxic effects during conduct of PK study ([4]; male and female rats, single dose 1 mg/kg IV, 10 or 50 mg/kg PO): No overt toxic effects were observed
Cmax/D ([4]; male rats, GeoMean (third rat excluded)): 305 ng/mL/mg/kg
AUCinf [4, 10]: 64.0 µg·min/mL and 321 µg·min/mL
AUClast [4, 10]: 46.6 µg·min/mL and 139 µg·min/mL
C0 [4, 10]: 443 ng/mL
CL [4, 10]: 15.6 mL/min/kg and 3.11 mL/min/kg
Cmax [4, 10]: 392 ng/mL
Cmax/D [4, 10]: 237 ng/mL/mg/kg and 392 ng/mL/mg/kg
T1/2 [4, 10]: 2.96 h and 31.4 h
Vss [4, 10]: 8.14 L/kg
Vz [4, 10]: 4.00 L/kg and 8.46 L/kg
AUC(0-inf) [4, 11]: 2380 ng·h/mL
AUC(0-t) [4, 11]: 1340 ng·h/mL
C0 ([4]; male, Sprague Dawley, rat, plasma, iv, 1 mg/kg, C0, male rats, GeoMean (third rat excluded)): 336 ng/mL
C0 ([4]; male, Sprague Dawley, rat, plasma, iv, 1 mg/kg, C0, male rats, individual rat): 254 ng/mL
clearance [4, 11]: 6.97 mL/min/kg
Cmax ([4]; male, Sprague Dawley, rat, plasma, iv, 1 mg/kg, Cmax, male rats, GeoMean (third rat excluded)): 305 ng/mL
Cmax ([4]; male, Sprague Dawley, rat, plasma, iv, 1 mg/kg, Cmax, male rats, individual rat): 237 ng/mL
half-life ([4]; male, Sprague Dawley, rat, plasma, iv, 1 mg/kg, T1/2, male rats, GeoMean (third rat excluded)): 578 min
Tmax ([4]; male, Sprague Dawley, rat, plasma, iv, 1 mg/kg, Tmax, male rats, GeoMean (third rat excluded)): 5 min
Tmax ([4]; male, Sprague Dawley, rat, plasma, iv, 1 mg/kg, Tmax, male rats, individual rat): 5 min
Vd ([4]; male, Sprague Dawley, rat, plasma, iv, 1 mg/kg, Vss, male rats, GeoMean (third rat excluded)): 5.81 L/kg
Vd ([4]; male, Sprague Dawley, rat, plasma, iv, 1 mg/kg, Vss, male rats, individual rat): 4.14 L/kg
Vd ([4]; male, Sprague Dawley, rat, plasma, iv, 1 mg/kg, Vz, male rats, GeoMean (third rat excluded)): 5.82 L/kg
